Paper PMC7893122 (Acta Pharmaceutica Sinica. B, 2020)

Experiments:
BRD4 (BD1) = BRD4 (BD1) (Homo sapiens, UniProt O60885); test: Homogeneous time-resolved fluorescence binding assay, BRD4; conditions: IC50 BRD4 (BD1), mean ± SD from three separate experiments
[1] = tested on: HH signaling pathway (GLI-responsive firefly luciferase reporter); test: Dual luciferase reporter assay; type: cell-based; conditions: for IC50: read-out: IC50 GLI-luc reporter
hERG channel = hERG channel (Homo sapiens, UniProt Q12809); test: hERG inhibition; type: cell-based
Chain of hERG channel (Q12809 whole entry): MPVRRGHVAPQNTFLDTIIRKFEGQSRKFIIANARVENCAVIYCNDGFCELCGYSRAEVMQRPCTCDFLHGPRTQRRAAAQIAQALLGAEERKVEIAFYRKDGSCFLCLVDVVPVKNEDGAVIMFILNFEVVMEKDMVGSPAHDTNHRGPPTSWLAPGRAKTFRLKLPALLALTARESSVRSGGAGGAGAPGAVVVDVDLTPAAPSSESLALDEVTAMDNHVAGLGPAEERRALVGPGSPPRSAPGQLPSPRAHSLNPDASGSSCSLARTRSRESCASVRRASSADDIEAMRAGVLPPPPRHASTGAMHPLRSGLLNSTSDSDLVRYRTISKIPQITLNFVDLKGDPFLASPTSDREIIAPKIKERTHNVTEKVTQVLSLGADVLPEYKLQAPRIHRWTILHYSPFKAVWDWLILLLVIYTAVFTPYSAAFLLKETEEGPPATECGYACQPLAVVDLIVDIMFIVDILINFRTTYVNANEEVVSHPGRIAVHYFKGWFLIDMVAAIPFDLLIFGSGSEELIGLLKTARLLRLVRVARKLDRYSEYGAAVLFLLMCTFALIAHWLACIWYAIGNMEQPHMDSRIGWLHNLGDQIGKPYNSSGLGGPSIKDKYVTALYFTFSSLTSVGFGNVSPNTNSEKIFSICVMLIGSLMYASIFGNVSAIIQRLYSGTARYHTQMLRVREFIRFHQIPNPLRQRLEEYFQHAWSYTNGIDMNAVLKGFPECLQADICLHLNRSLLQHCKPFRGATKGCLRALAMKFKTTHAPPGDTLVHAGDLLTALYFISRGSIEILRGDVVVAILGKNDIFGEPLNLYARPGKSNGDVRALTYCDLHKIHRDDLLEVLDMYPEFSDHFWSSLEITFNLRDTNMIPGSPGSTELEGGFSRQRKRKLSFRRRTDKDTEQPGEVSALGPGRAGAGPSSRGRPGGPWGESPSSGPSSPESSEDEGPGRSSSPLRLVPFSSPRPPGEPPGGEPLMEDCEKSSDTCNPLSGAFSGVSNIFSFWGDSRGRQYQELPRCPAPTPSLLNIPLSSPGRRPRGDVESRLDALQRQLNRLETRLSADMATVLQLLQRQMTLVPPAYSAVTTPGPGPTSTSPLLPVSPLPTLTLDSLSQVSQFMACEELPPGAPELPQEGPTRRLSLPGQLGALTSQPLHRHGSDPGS

[2] = Pharmacokinetics in Sprague–Dawley rats; type: in vivo; conditions: rat; for AUC(0-inf) / AUC(0-t) / MRT inf / clearance / half-life / Cmax / Tmax: Sprague-Dawley, plasma; for Vss_obs: i.v. 1 mg/kg
H3132 = test: Cell growth inhibition; type: cell-based; conditions: 72 h
In short: (§1)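 Cells seeded in 96-well plates and incubated overnight. DMSO stocks of test compound were thawed at room temperature, diluted with saline to working concentrations, and added for 72 h. Growth read by CCK-8 assay, giving IC50/GI50.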

N87 = test: Cell growth inhibition; type: cell-based; conditions: 72 h
In short: as §1

HT1080 = test: Cell growth inhibition; type: cell-based; conditions: Homo sapiens, HT-1080, 72 h
In short: as §1

Colo680N = test: Cell growth inhibition; type: cell-based; conditions: Homo sapiens, COLO-680N, 72 h
In short: as §1

HSC-2 = test: Cell growth inhibition; type: cell-based; conditions: Homo sapiens, HSC-2, 72 h
In short: as §1

KYSE450 = test: Cell growth inhibition; type: cell-based; conditions: Homo sapiens, KYSE-450, 72 h
In short: as §1

TOV-21G = test: Cell growth inhibition; type: cell-based; conditions: Homo sapiens, TOV21G, 72 h
In short: as §1

CAL27 = test: Cell growth inhibition; type: cell-based; conditions: Homo sapiens, CAL-27, 72 h
In short: as §1

SKM-1 = test: Cell growth inhibition; type: cell-based; conditions: Homo sapiens, SKM-1, 72 h
In short: as §1

H1975 = test: Cell growth inhibition; type: cell-based; conditions: Homo sapiens, NCI-H1975, 72 h
In short: as §1

DOHH-2 = test: Cell growth inhibition; type: cell-based; conditions: Homo sapiens, DOHH-2, 72 h
In short: as §1

CHL normal cell line = test: Cell growth inhibition; type: cell-based; conditions: 72 h
In short: as §1

GLI1 = test: GLI-luciferase activity in light2 cells after transfection with GLI1; type: cell-based; conditions: read-out: IC50, GLI-luciferase activity provoked by forced expression of GLI1
In short: (§2)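 Light2 cells (NIH-3T3 stably carrying GLI-responsive firefly luciferase and renilla expression vector) lipofected with FLAG-GLI1 or MYC-GLI2-FL. Test compound added 24 h post-transfection, then 36 h exposure. Dual-luciferase read-out, firefly normalised to TK-renilla.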

GLI2 = test: GLI-luciferase activity in light2 cells after transfection with GLI2; type: cell-based; conditions: read-out: IC50, GLI-luciferase activity provoked by forced expression of GLI2
In short: as §2

SMO^WT = test: GLI-luciferase activity in light2 cells with ectopic SMO^WT; type: cell-based; conditions: read-out: IC50, GLI-luciferase activity induced by SMO^WT
In short: (§3)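 NIH-3T3-derived light2 reporter cells (stable GLI-responsive firefly luciferase plus renilla vector) with forced SMO expression, exposed to test compound for 36 h. Dual-luciferase kit read-out; firefly signal normalised to TK-renilla.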

SMO^D473H = test: GLI-luciferase activity in light2 cells with ectopic SMO^D473H; type: cell-based; conditions: read-out: IC50, GLI-luciferase activity induced by SMO^D473H
In short: as §3

SMO^W535L = test: GLI-luciferase activity in light2 cells with ectopic SMO^W535L; type: cell-based; conditions: read-out: IC50, GLI-luciferase activity induced by SMO^W535L
In short: as §3

endogenous GLI2 = test: Western blot of endogenous GLI2 in light2 cells; type: cell-based; conditions: 25 at 10 and 100 nmol/L, GDC-0449 100 nmol/L
In short: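 Light2 cells treated with test compound, lysed in LDS sample buffer, and run on SDS-PAGE. Immunoblotting used anti-GLI2 (1:1000), with GAPDH (1:5000) as reference.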

GLI2-MYC = test: Western blot of exogenous GLI2-MYC in transfected light2 cells; type: cell-based; conditions: light2 cells transfected with GLI2-MYC
In short: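 Light2 cells lipofected with FLAG-GLI1 or MYC-GLI2-FL; test compound added 24 h after transfection. Lysis in LDS sample buffer, then SDS-PAGE. Immunoblots probed with tag or GLI2 antibodies (1:1000), with GAPDH (1:5000) as reference.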

[3] = tested on: SMOA1 MB allografts (SMO^W539L); test: SMOA1 MB allograft model; type: in vivo, nude mice; conditions: bid
In short: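 Primary SMOA1 MB allografts from ND2:SMOA1 transgenic mice grafted subcutaneously into nude mice. Dosing started at 100–150 mm3 tumour size: test compound p.o. twice daily, vehicle 0.5% CMC-Na, n ≥ 3 per group. Caliper measurement every 3 days; volume = 0.5 × length × width². Body weight tracked; group means ± SEM.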

SMO wild MB = conditions: 20 mg/kg p.o., bid; cited from earlier work

CCS(=O)(=O)Nc1ccc(Oc2ccc(F)cc2F)c(-c2cn(C)c(=O)c3[nH]ccc23)c1 [Compound 2, N-(4-(2,4-difluorophenoxy)-3-(6-methyl-7-oxo-6,7-dihydro-1H-pyrrolo[2,3-c]pyridin-4-yl)phenyl)ethanesulfonamide, reference compound]
IC50 (BRD4 (BD1)): 3.4 ± 0.2 nM
fold selectivity for the HH pathway against BRD4 (fold less potent against BRD4) ([1]; BRD4 (BD1) IC50 vs GLI-luc IC50): ~10 fold
IC50 [1]: 0.41 ± 0.34 nM
IC50 (hERG channel): 35500 nM
AUC(0-inf) ([2]; iv, 1 mg/kg): 1200 ng·h/mL
AUC(0-t) ([2]; iv, 1 mg/kg): 1190 ng·h/mL
MRT inf ([2]; iv, 1 mg/kg): 187 min
clearance ([2]; iv, 1 mg/kg): 17.6 mL/min/kg
half-life ([2]; iv, 1 mg/kg): 164 min
AUC(0-inf) ([2]; po, 3 mg/kg): 2050 ng·h/mL
AUC(0-t) ([2]; po, 3 mg/kg): 2030 ng·h/mL
Cmax ([2]; po, 3 mg/kg): 401 ng/mL
MRT inf ([2]; po, 3 mg/kg): 327 min
Tmax ([2]; po, 3 mg/kg): 165 min
half-life ([2]; po, 3 mg/kg): 200 min
Vss_obs [2]: 2.772 L/kg

Cn1cc(-c2cc(N3CCCS3(=O)=O)ccc2Oc2ccc(F)cc2F)c2c(F)c[nH]c2c1=O [Compound 24]
IC50 (BRD4 (BD1)): 0.5 ± 0.06 nM
IC50 [1]: 0.93 ± 0.16 nM
IC50 (hERG channel): > 40000 nM
AUC(0-inf) ([2]; iv, 1 mg/kg): 509 ng·h/mL
AUC(0-t) ([2]; iv, 1 mg/kg): 509 ng·h/mL
MRT inf ([2]; iv, 1 mg/kg): 45.6 min
clearance ([2]; iv, 1 mg/kg): 33.2 mL/min/kg
half-life ([2]; iv, 1 mg/kg): 33.6 min
AUC(0-inf) ([2]; po, 3 mg/kg): 473 ng·h/mL
AUC(0-t) ([2]; po, 3 mg/kg): 473 ng·h/mL
Cmax ([2]; po, 3 mg/kg): 474 ng/mL
MRT inf ([2]; po, 3 mg/kg): 75.6 min
Tmax ([2]; po, 3 mg/kg): 30 min
half-life ([2]; po, 3 mg/kg): 57 min
Vss_obs [2]: 1.513 L/kg

Cn1cc(-c2cc(N3CCCCS3(=O)=O)ccc2Oc2ccc(F)cc2F)c2c(F)c[nH]c2c1=O [Compound 25]
IC50 (BRD4 (BD1)): 1.51 ± 0.43 nM
IC50 [1]: 0.48 ± 0.08 nM
IC50 (hERG channel): 27300 nM
AUC(0-inf) ([2]; iv, 1 mg/kg): 614 ng·h/mL
AUC(0-t) ([2]; iv, 1 mg/kg): 614 ng·h/mL
MRT inf ([2]; iv, 1 mg/kg): 46.2 min
clearance ([2]; iv, 1 mg/kg): 27.2 mL/min/kg
half-life ([2]; iv, 1 mg/kg): 32.4 min
AUC(0-inf) ([2]; po, 3 mg/kg): 406 ng·h/mL
AUC(0-t) ([2]; po, 3 mg/kg): 406 ng·h/mL
Cmax ([2]; po, 3 mg/kg): 503 ng/mL
MRT inf ([2]; po, 3 mg/kg): 57 min
Tmax ([2]; po, 3 mg/kg): 15 min
half-life ([2]; po, 3 mg/kg): 57.6 min
Vss_obs [2]: 1.258 L/kg
GI50 (H3132): 140 nM
GI50 (N87): 130 nM
GI50 (HT1080): 1000 nM
GI50 (Colo680N): 2300 nM
GI50 (HSC-2): 770 nM
GI50 (KYSE450): 1600 nM
GI50 (TOV-21G): 23 nM
GI50 (CAL27): 110 nM
GI50 (SKM-1): 19 nM
GI50 (H1975): 34 nM
GI50 (DOHH-2): 6.6 nM
GI50 (CHL normal cell line): > 10000 nM
IC50 (GLI1): 0.97 nM
IC50 (GLI2): 2.2 nM
IC50 (SMO^WT): 1.16 nM
IC50 (SMO^D473H): 1.44 nM
IC50 (SMO^W535L): 1.13 nM
Effect on abundance of endogenous GLI2 proteins (endogenous GLI2): dramatically reduced
Effect on expression of exogenous GLI2-MYC (GLI2-MYC): failed to inhibit
Tolerability ([3]; 5 mg/kg p.o.): well tolerant
tumor growth inhibition (TGI) ([3]; 5 mg/kg p.o., Fig. 6A): 83.3%
Tolerability ([3]; 10 mg/kg p.o.): well tolerant
tumor growth inhibition (TGI) ([3]; 10 mg/kg p.o., Fig. 5A): 88.2%
Body weight change ([3]; 10 mg/kg p.o., Fig. 5B): No obvious body weight loss
tumor growth inhibition (TGI) ([3]; 10 mg/kg p.o., Fig. 6A): 87.6%

Cn1cc(-c2cc(N3CCCS3(=O)=O)ccc2Oc2ccc(F)cc2F)c2cc(C(N)=O)[nH]c2c1=O [Compound 28]
IC50 (BRD4 (BD1)): 0.09 ± 0.04 nM
fold less potent for the HH pathway than against BRD4 ([1]; GLI-luc IC50 vs BRD4 (BD1) IC50): 16 fold
IC50 [1]: 1.5 ± 0.39 nM
IC50 (hERG channel): > 40000 nM

CCNC(=O)c1cc2c(-c3cc(N4CCCS4(=O)=O)ccc3Oc3ccc(F)cc3F)cn(C)c(=O)c2[nH]1 [Compound 30]
IC50 (BRD4 (BD1)): 0.6 ± 0.41 nM
IC50 [1]: 0.05 ± 0.01 nM
IC50 (hERG channel): 6400 nM
AUC(0-inf) ([2]; iv, 1 mg/kg): 278 ng·h/mL
AUC(0-t) ([2]; iv, 1 mg/kg): 278 ng·h/mL
MRT inf ([2]; iv, 1 mg/kg): 47.6 min
clearance ([2]; iv, 1 mg/kg): 61.5 mL/min/kg
half-life ([2]; iv, 1 mg/kg): 40.8 min
AUC(0-inf) ([2]; po, 3 mg/kg): 9.91 ng·h/mL
AUC(0-t) ([2]; po, 3 mg/kg): 9.91 ng·h/mL
Cmax ([2]; po, 3 mg/kg): 15.2 ng/mL
MRT inf ([2]; po, 3 mg/kg): 53.4 min
Tmax ([2]; po, 3 mg/kg): 15 min
half-life ([2]; po, 3 mg/kg): 81 min
Vss_obs [2]: 2.891 L/kg

CCNC(=O)c1cc2c(-c3cc(N4CCCCS4(=O)=O)ccc3Oc3ccc(F)cc3F)cn(C)c(=O)c2[nH]1 [Compound 31]
IC50 (BRD4 (BD1)): 0.13 ± 0.005 nM
IC50 [1]: 0.81 ± 0.24 nM
IC50 (hERG channel): 11700 nM
AUC(0-inf) ([2]; iv, 1 mg/kg): 217 ng·h/mL
AUC(0-t) ([2]; iv, 1 mg/kg): 213 ng·h/mL
MRT inf ([2]; iv, 1 mg/kg): 34.2 min
clearance ([2]; iv, 1 mg/kg): 77.6 mL/min/kg
half-life ([2]; iv, 1 mg/kg): 41.4 min
AUC(0-inf) ([2]; po, 3 mg/kg): 22.1 ng·h/mL
AUC(0-t) ([2]; po, 3 mg/kg): 18.3 ng·h/mL
Cmax ([2]; po, 3 mg/kg): 15.5 ng/mL
MRT inf ([2]; po, 3 mg/kg): 143 min
Tmax ([2]; po, 3 mg/kg): 19.8 min
half-life ([2]; po, 3 mg/kg): 93 min
Vss_obs [2]: 3.512 L/kg

Cn1cc(-c2cc(N3CCCS3(=O)=O)ccc2Oc2ccc3occc3c2)c2cc[nH]c2c1=O [Compound 33]
IC50 (BRD4 (BD1)): 2.85 ± 0.5 nM
IC50 [1]: 1.03 ± 0.28 nM

Cn1cc(-c2cc(N3CCCCS3(=O)=O)ccc2N[C@@H]2C[C@@H](CO)[C@@H](O)C2)c2cc[nH]c2c1=O [Compound 39]
IC50 (BRD4 (BD1)): 3.42 ± 0.25 nM
IC50 [1]: > 100 nM

CS(=O)(=O)c1ccc(C(=O)Nc2ccc(Cl)c(-c3ccccn3)c2)c(Cl)c1 [GDC-0449, reference compound]
Effect on abundance of endogenous GLI2 proteins (endogenous GLI2): no effect
Effect on tumor growth ([3]; 20 mg/kg p.o., Fig. 5A): failed to affect the tumor growth
Tumor growth inhibition in SMO wild MB mice (SMO wild MB): complete tumor growth inhibition

CN1C(=O)C(C)(C)Oc2c(-c3cn(C)c(=O)c4[nH]ccc34)cc(S(C)(=O)=O)cc21 [INCB-057643, reference compound]
IC50 (BRD4 (BD1)): 11.6 ± 1.8 nM
IC50 [1]: 40.6 ± 4.9 nM
